Activity calls are given as the source filed them.
Assays:
Assay type in all cases: functional, cell-based
Hippocampal neurone [1] = test: Anti-neuronal activity against hippocampal neuron in Wistar rat assessed as H3K27Ac promoters VI by qPCR assay analysis
Summary of the method: (§1)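 E18 Wistar rat hippocampal neurons were cultured 15 DIV and stimulated with 20 µM NMDA for 5 min, then the medium was replaced. Cells were crosslinked with 1% formaldehyde for 10 min at 37 °C and chromatin sonicated to 400–700 bp. 100 µg protein per overnight immunoprecipitation at 4 °C, with rabbit IgG as negative control. Promoter DNA was quantified by qPCR against unstimulated controls; n = independent cultures.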

Hippocampal neurone [2] = test: Anti-neuronal activity against hippocampal neuron in Wistar rat assessed as active CREB was found at the BDNF promoters by qPCR assay analysis; summary of the method: as §1
Hippocampal neurone [3] = test: Anti-neuronal activity against hippocampal neuron in Wistar rat assessed as H3K27Ac promoters I by qPCR assay analysis; summary of the method: as §1
Hippocampal neurone [4] = test: Anti-neuronal activity against hippocampal neuron in Wistar rat assessed as blocked transcriptional activation of promoters VI by qPCR assay analysis
Summary of the method: (§2)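 Rat hippocampal cultures (15 DIV) were pretreated for 1 h with 10 µM SB203580 (p38 inhibitor), then given 20 µM NMDA for 5 min. Bdnf transcripts were measured by RT-qPCR 30 min after NMDA, using 0.5 µM primers and Gapdh, GusB and Pgk1 as reference genes. Samples were compared with non-stimulated controls; n = independent cultures.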

Hippocampal neurone [5] = test: Anti-neuronal activity against hippocampal neuron in Wistar rat assessed as blocked transcriptional activation of promoters II by qPCR assay analysis; summary of the method: as §2
Hippocampal neurone [6] = test: Anti-neuronal activity against hippocampal neuron in Wistar rat assessed as blocked H3K27Me3 demethylation at promoters VI by qPCR assay analysis; summary of the method: as §1
Hippocampal neurone [7] = test: Anti-neuronal activity against hippocampal neuron in Wistar rat assessed as blocked recruitment of CBP by qPCR assay analysis; summary of the method: as §1
Hippocampal neurone [8] = test: Anti-neuronal activity against hippocampal neuron in Wistar rat assessed as blocked H3K27Me3 demethylation at promoters IV by qPCR assay analysis; summary of the method: as §1
Hippocampal neurone [9] = test: Anti-neuronal activity against hippocampal neuron in Wistar rat assessed as higher levels of H3K27Me3 at promoter II by qPCR assay analysis; summary of the method: as §1
Hippocampal neurone [10] = test: Anti-neuronal activity against hippocampal neuron in Wistar rat assessed as impaired recruitment of JMJD3 by qPCR assay analysis; summary of the method: as §1
Hippocampal neurone [11] = test: Anti-neuronal activity against hippocampal neuron in Wistar rat assessed as H89 blocked CREB phosphorylation at Serine 133 by western blot analysis

Measured: Activity

O=C(Nc1ccc(Cl)cc1)c1cc2ccccc2cc1O
not listed: Hippocampal neurone [11]
active: all other assays above

O=S(=O)(NCCNC/C=C/c1ccc(Br)cc1)c1cccc2cnccc12
active: Hippocampal neurone [11]

From ChEMBL document CHEMBL5712889, “Neuronal activity controls Bdnf expression via Polycomb de-repression and CREB/CBP/JMJD3 activation in mature neurons” (Nat Commun, 2016)
